What was measured:
[1] = test system: Human immunodeficiency virus 1; test: Antiviral activity against HIV1 NL4-3 infected in human MT4 cells assessed as inhibition of virus-induced cytopathic effect incubated for 3 to 4 days by MTT assay; assay type: functional, organism-based; conditions: Human immunodeficiency virus 1, NL4-3, MT4
How it was run: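 MT-4 cells seeded with serial compound dilutions, then infected with HIV-1 NL4-3 at final MOI 0.03; 37 °C, 5% CO2, humidified, 3 or 4 days. MTT (5 mg/mL in PBS) added for 3 h, cells lysed in 10% Triton X-100/acidified 2-propanol, absorbance 570 nm. EC50 = concentration giving 50% protection against HIV-induced cytopathic effect.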

[2] = Selectivity index, ratio of CC50 against human MT4 cells to EC50 for HIV1 NL4-3 infected in human MT4 cells; assay type: toxicity, cell-based; conditions: MT4 cells (CC50) and HIV1 NL4-3 infected MT4 cells (EC50)
How it was run: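 SI calculated as CC50 (MT-4 cytotoxicity, MTT read-out) divided by EC50 (protection of MT-4 cells from HIV-1 NL4-3 cytopathic effect, MOI 0.03), both from parallel 3–4 day assays at 37 °C.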

[3] = Cytotoxicity against human MT4 cells assessed as reduction in cell viability incubated for 3 to 4 days by MTT assay; assay type: cell-based
How it was run: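 Serially diluted compounds on MT-4 cells, 37 °C, 5% CO2, humidified, 3 or 4 days; viability by MTT (5 mg/mL in PBS, 3 h), formazan solubilized with 10% Triton X-100 in acidified 2-propanol, read at 570 nm. CC50 = concentration killing 50% of MT-4 cells.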

Row | Compound | EC50 [1] | selectivity ratio [2] | CC50 [3]
1 | C=C1[C@H]2C(=O)[C@@]3(C)[C@@H](O[C@@]14CC(=O)O[C@@H](c1ccoc1)[C@]4(C)[C@H]2O)[C@@H](OC(C)=O)[C@@H](OC(C)=O)C(C)(C)[C@@H]3CC(=O)OC | > 100 µM |  | 
2 | COC(=O)C[C@H]1C(C)(C)[C@H](OC(C)=O)[C@H](O)[C@@H]2OC3=C(C)C4=CC(=O)O[C@@H](c5ccoc5)[C@]4(C)[C@@H](O)[C@@H]3[C@@]21C | > 100 µM |  | 
3 | COC(=O)C[C@H]1C(C)(C)[C@H](O)[C@H](O)[C@@H]2OC3=C(C)C4=CC(=O)O[C@@H](c5ccoc5)[C@]4(C)[C@@H](O)[C@@H]3[C@@]21C | > 100 µM |  | 
4 | COC(=O)C[C@H]1C(C)(C)[C@H](OC(C)=O)[C@H](OC(C)=O)[C@@H]2O[C@]34CC(=O)O[C@@H](c5ccoc5)[C@]3(C)[C@@H](O)[C@@H](C(=O)[C@]4(C)O)[C@@]21C | > 100 µM |  | 
5 | C=C1[C@@H]2C[C@@]3(C)[C@H](C4=C[C@@H](O)OC4=O)OC(=O)C[C@]13O[C@H]1C[C@@H](OC(C)=O)C(C)(C)[C@H](CC(=O)OC)[C@@]1(C)C2=O | > 100 µM |  | 
6 | COC(=O)C[C@H]1C(C)(C)[C@H](OC(C)=O)[C@H](OC(C)=O)[C@@H]2O[C@]34CC(=O)O[C@@H](c5ccoc5)[C@]3(C)[C@@H](O)[C@@H](C(=O)[C@@]4(C)O)[C@@]21C | > 100 µM |  | 
7 | C=C1[C@H]2C(=O)[C@@]3(C)[C@@H](O[C@@]14CC(=O)O[C@@H](C1=C[C@@H](O)OC1=O)[C@]4(C)[C@H]2OC(C)=O)[C@@H](OC(C)=O)[C@@H](OC(C)=O)C(C)(C)[C@@H]3CC(=O)OC | > 100 µM |  | 
8 | COC(=O)C[C@H]1C(C)(C)[C@H](OC(C)=O)C[C@@H]2O[C@]34CC(=O)O[C@@H](c5ccoc5)[C@]3(C)[C@@H](O)[C@@H](C(=O)[C@@H]4C)[C@@]21C | > 100 µM |  | 
9 | COC(=O)C[C@H]1C(C)(C)[C@H](OC(C)=O)[C@H](O)[C@@H]2O[C@]34CC(=O)O[C@@H](c5ccoc5)[C@]3(C)[C@@H](O)[C@@H](C(=O)[C@@H]4C)[C@@]21C | > 100 µM |  | 
10 | C=C1[C@H]2C(=O)[C@@]3(C)[C@@H](O[C@@]14CC(=O)O[C@@H](c1ccoc1)[C@]4(C)[C@H]2O)[C@@H](O)[C@@H](OC(C)=O)C(C)(C)[C@@H]3CC(=O)OC | 5.5 µM | > 7.2 | > 40 µM
11 | COC(=O)C[C@H]1C(C)(C)[C@H](OC(C)=O)[C@H](OC(C)=O)[C@@H]2O[C@]34CC(=O)O[C@@H](c5ccoc5)[C@]3(C)[C@@H](O)[C@@H](C(=O)[C@@H]4C)[C@@]21C | > 100 µM |  | 
12 | Cc1ccnc2c1NC(=O)c1cccnc1N2C1CC1 [NEVIRAPINE] | 0.1 µM | > 833 | 
13 | CCC(C)C(O)C(=O)O[C@H]1[C@H](OC=O)[C@H]([C@@]2(C)[C@@H](OC(C)=O)CC(=O)O[C@](C)(COC(C)=O)[C@@H]2CC(=O)OC)C(COC)=C2[C@H](O)C[C@@H](c3ccoc3)[C@@]21C (some centres not stated) | 6.1 µM | > 6.5 | > 40 µM
14 | C=C1[C@H]2C(=O)[C@@]3(C)[C@@H](O[C@@]14CC(=O)O[C@@H](c1ccoc1)[C@]4(C)[C@H]2OC(C)=O)[C@@H](O)[C@@H](OC(C)=O)C(C)(C)[C@@H]3CC(=O)OC | > 100 µM |  | 
15 | C=C1[C@H]2C(=O)[C@@]3(C)[C@@H](O[C@@]14CC(=O)O[C@@H](C1=C[C@@H](O)OC1=O)[C@]4(C)[C@H]2OC(C)=O)[C@@H](OC(C)=O)CC(C)(C)[C@@H]3CC(=O)OC | > 100 µM |  | 
16 | COC(=O)C[C@H]1C(C)(C)[C@H](O)[C@H](O)[C@@H]2OC3=C(C)C4=CC(=O)O[C@@H](c5ccoc5)[C@]4(C)C[C@@H]3[C@@]21C | > 100 µM |  | 
17 | C=C1[C@@H]2C[C@@]3(C)[C@H](c4ccoc4)OC(=O)C[C@]13O[C@H]1C[C@@H](O)C(C)(C)[C@H](CC(=O)OC)[C@@]1(C)C2=O | > 100 µM |  | 

Source: ChEMBL document CHEMBL3580529, “Limonoids with Anti-HIV Activity from Cipadessa cinerascens” (J Nat Prod, 2015)
